In paper PMC5621377 (Clinical cancer research : an official journal of the …, 2016):
Entries after “also recorded” stand apart in the source; their conditions may differ.

What was measured:
[1] = test system: patients with Rb+ advanced solid tumors or lymphomas; test: Phase I dose escalation: DLT and MTD/RDE determination; type: in vivo
[2] = Pharmacokinetics, plasma LC-MS/MS, non-compartmental analysis; type: in vivo, human
Summary of the method: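 Oral daily dosing at 50–1,200 mg/day. On Cycle 1 Days 1 and 18/21, blood was drawn pre-dose and at 0.5, 1, 2, 4, 6, 8 and 24 h, with further trough days. Parent drug and a metabolite in plasma were measured by validated LC-MS/MS (LLOQ 1.0 ng/mL). Non-compartmental analysis was used. Dose proportionality was fitted as ln(Cmax or AUC0–24) = α + β ln(dose). T1/2,acc came from the accumulation ratio; steady state was judged from troughs.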

[3] = test system: Ki67 and phosphorylated Rb [pRb]; test: Pharmacodynamic biomarkers by immunohistochemistry in skin and tumor biopsies; type: in vivo, human
[4] = test system: Rb+ advanced solid tumors or lymphomas; test: Clinical activity, radiographic response; type: in vivo, human
Summary of the method: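 Oral test compound given daily on a 3-weeks-on/1-week-off schedule (50–1,200 mg/day) or a continuous 28-day schedule (600 mg/day). Response was assessed by CT or MRI per RECIST 1.0 for solid tumors or IWG criteria for lymphomas. Scans were done at the end of every second cycle for six cycles, then every third cycle, and at end of treatment. Patients receiving at least one dose were included; analyses were descriptive.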

neuroblastoma cell lines = conditions: in vitro, dose-dependent; cited from earlier work
Jeko-1 MCL xenograft = conditions: doses comparable to those achievable in humans; cited from earlier work
[5] = ref unpublished data; cited from earlier work

CN(C)C(=O)c1cc2cnc(Nc3ccc(N4CCNCC4)cn3)nc2n1C1CCCC1 [ribociclib]
maximum tolerated dose (MTD) ([1]; 3-weeks-on/1-week-off schedule): 900 mg/day
recommended dose for expansion (RDE) ([1]; human, in vivo, 28 days): 600 mg/day
number of dose-limiting toxicities during Cycle 1 ([1]; in vivo): Nine
mean effective half-life based on accumulation ratio (T1/2, acc) ([2]; at the RDE (600 mg/day 3-weeks-on/1-week-off), oral): 32.6 h
dose proportionality of Cmax and AUC ([2]; dose range 50–1,200 mg/day): slightly higher than dose proportional; also recorded: slightly more than proportional to dose
Tmax ([2]; human, plasma, po): 1 to 5 h
steady state reached by ([2]; trough concentrations after repeated daily dosing): ~8 days
post-treatment changes in pRb in tumor samples ([3]; 16 paired tumor biopsies): not significant or consistent
change of Ki67 in tumor biopsies ([3]; 19 paired tumor biopsies, baseline to Day 15 of Cycle 1 or 2): reductions of Ki67 from baseline were observed at higher ribociclib doses
change of pRb in skin samples ([3]; 46 paired skin biopsies): Mean decreases of pRb in skin samples were observed at all dose levels
change of Ki67 in skin biopsies ([3]; 48 paired skin biopsies, baseline to Day 15 of Cycle 2): post-treatment reductions of Ki67 were observed across all dose levels
patients with best response of stable disease ([4]; 132 patients): 43
stable disease as best overall response by RECIST, patients ([4]; 132 patients): 41
stable disease as best overall response per IWG, patients ([4]; 132 patients): two
partial response rate ([4]; 132 patients, RECIST): 2.3%
stable disease as best overall response, rate ([4]; RECIST plus IWG, 132 patients): 32.6%
time on therapy ([4]; one patient with teratoma, 400 mg/day 3-weeks-on/1-week-off): 100 weeks
time on therapy ([4]; patient with liposarcoma, 600 mg/day continuous, past cut-off date): 102 weeks
concentration with marked accumulation of cells in G0/G1 phase (neuroblastoma cell lines): above 100 nmol/L
tumor response in xenograft (Jeko-1 MCL xenograft): complete regressions
nonclinical toxicity finding, bone marrow [5]: hypocellularity
nonclinical toxicity finding, cardiac [5]: prolongation of the average QTc
nonclinical toxicity finding, lymphoid system [5]: lymphoid depletion
nonclinical toxicity finding, testes [5]: atrophy
